Test results as given in ChEMBL document CHEMBL5724801, “EUbOPEN Chemogenomics Library - Multiplex” (2024).
Where “and” joins values, the source holds several entries; their conditions need not be identical. Identical values can stand only once.

Tested on: HEK-293T
Experiment: Multiplex assay against HEK293T
Type: toxicity, cell-based
Conditions: human
Summary of the method: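 At seeding, live cells were stained with Hoechst33342, BioTracker Green Microtubule Cytoskeleton Dye, MitoTracker Red and Annexin V Alexa Fluor 680. After compound addition they were imaged on a CQ1 microscope at 37°C and 5% CO2, and CellPathfinder machine-learning gating sorted them into Hoechst high-intensity objects or normal cells, with normal cells further split into healthy, pyknosed or fragmented nuclei and pyknosed cells into mitotic or apoptotic. Tubulin, mitochondrial-mass and membrane-permeability phenotypes are given as per cents of cells with healthy nuclei.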

[1] = 12 h, 1 µM, compound concentration 1 uM
[2] = 12 h, 10 µM, compound concentration 10 uM
[3] = 24 h, 1 µM, compound concentration 1 uM
[4] = 24 h, 10 µM, compound concentration 10 uM
[5] = 48 h, 1 µM, compound concentration 1 uM
[6] = 48 h, 10 µM, compound concentration 10 uM

## O=c1ccc2ccc(OCCCCN3CCN(c4cccc5sccc45)CC3)cc2[nH]1 [BREXPIPRAZOLE]
[1]
  Population Apoptotic (%): 44% and 42%
  Population Fragmented Nuclei (%): 6% and 5%
  Population Healthy Nuclei (%): 77% and 80%
  Population Hoechst High Intensity Objects (%): 6%
  Population Membrane Permeable-Phenotype (%): 0%
  Population Mitochondria Different-Phenotype (%): 67% and 69%
  Population Mitotic Cells (%): 55% and 57%
  Population Normal (%): 93%
  Population Pyknosed Nuclei (%): 15% and 14%
  Population Tubulin-Different-Phenotype (%): 51% and 47%
  Total Cell Count: 392 and 354
[2]
  Population Apoptotic (%): 82% and 85%
  Population Fragmented Nuclei (%): 17% and 10%
  Population Healthy Nuclei (%): 43% and 66%
  Population Hoechst High Intensity Objects (%): 66% and 41%
  Population Membrane Permeable-Phenotype (%): 0%
  Population Mitochondria Different-Phenotype (%): 97% and 100%
  Population Mitotic Cells (%): 17% and 14%
  Population Normal (%): 33% and 59%
  Population Pyknosed Nuclei (%): 38% and 23%
  Population Tubulin-Different-Phenotype (%): 81% and 62%
  Total Cell Count: 299 and 200
[3]
  Population Apoptotic (%): 41% and 42%
  Population Fragmented Nuclei (%): 10% and 4%
  Population Healthy Nuclei (%): 73% and 87%
  Population Hoechst High Intensity Objects (%): 8% and 2%
  Population Membrane Permeable-Phenotype (%): 0%
  Population Mitochondria Different-Phenotype (%): 51% and 52%
  Population Mitotic Cells (%): 58% and 57%
  Population Normal (%): 91% and 97%
  Population Pyknosed Nuclei (%): 16% and 7%
  Population Tubulin-Different-Phenotype (%): 36% and 35%
  Total Cell Count: 501 and 449
[4]
  Population Apoptotic (%): 91% and 89%
  Population Fragmented Nuclei (%): 12% and 10%
  Population Healthy Nuclei (%): 37% and 59%
  Population Hoechst High Intensity Objects (%): 68% and 46%
  Population Membrane Permeable-Phenotype (%): 0%
  Population Mitochondria Different-Phenotype (%): 100% and 98%
  Population Mitotic Cells (%): 8% and 10%
  Population Normal (%): 31% and 53%
  Population Pyknosed Nuclei (%): 50% and 30%
  Population Tubulin-Different-Phenotype (%): 66% and 57%
  Total Cell Count: 284 and 180
[5]
  Population Apoptotic (%): 49% and 48%
  Population Fragmented Nuclei (%): 9% and 12%
  Population Healthy Nuclei (%): 80% and 79%
  Population Hoechst High Intensity Objects (%): 5% and 3%
  Population Membrane Permeable-Phenotype (%): 0% and 1%
  Population Mitochondria Different-Phenotype (%): 47% and 36%
  Population Mitotic Cells (%): 50% and 51%
  Population Normal (%): 94% and 96%
  Population Pyknosed Nuclei (%): 10% and 7%
  Population Tubulin-Different-Phenotype (%): 28% and 26%
  Total Cell Count: 679 and 644
[6]
  Population Apoptotic (%): 93% and 89%
  Population Fragmented Nuclei (%): 19% and 14%
  Population Healthy Nuclei (%): 30% and 50%
  Population Hoechst High Intensity Objects (%): 67% and 52%
  Population Membrane Permeable-Phenotype (%): 0%
  Population Mitochondria Different-Phenotype (%): 96% and 97%
  Population Mitotic Cells (%): 6% and 10%
  Population Normal (%): 32% and 47%
  Population Pyknosed Nuclei (%): 50% and 34%
  Population Tubulin-Different-Phenotype (%): 51% and 82%
  Total Cell Count: 269 and 170

## C[C@H]1[C@H]2CC[C@H]3[C@@H]4CC=C5C[C@@H](N(C)C)CC[C@]5(C)[C@H]4CC[C@]23CN1C [CONESSINE]
[1]
  Population Apoptotic (%): 35% and 48%
  Population Fragmented Nuclei (%): 5% and 4%
  Population Healthy Nuclei (%): 78% and 85%
  Population Hoechst High Intensity Objects (%): 6% and 8%
  Population Membrane Permeable-Phenotype (%): 0%
  Population Mitochondria Different-Phenotype (%): 39% and 58%
  Population Mitotic Cells (%): 65% and 51%
  Population Normal (%): 93% and 91%
  Population Pyknosed Nuclei (%): 16% and 10%
  Population Tubulin-Different-Phenotype (%): 26% and 22%
  Total Cell Count: 400 and 356
[2]
  Population Apoptotic (%): 35% and 59%
  Population Fragmented Nuclei (%): 6% and 7%
  Population Healthy Nuclei (%): 77% and 78%
  Population Hoechst High Intensity Objects (%): 6% and 9%
  Population Membrane Permeable-Phenotype (%): 1% and 0%
  Population Mitochondria Different-Phenotype (%): 56% and 62%
  Population Mitotic Cells (%): 65% and 40%
  Population Normal (%): 93% and 90%
  Population Pyknosed Nuclei (%): 15% and 14%
  Population Tubulin-Different-Phenotype (%): 38% and 30%
  Total Cell Count: 419 and 384
[3]
  Population Apoptotic (%): 26% and 25%
  Population Fragmented Nuclei (%): 9% and 8%
  Population Healthy Nuclei (%): 80% and 81%
  Population Hoechst High Intensity Objects (%): 5% and 4%
  Population Membrane Permeable-Phenotype (%): 1% and 0%
  Population Mitochondria Different-Phenotype (%): 22% and 34%
  Population Mitotic Cells (%): 73% and 75%
  Population Normal (%): 94% and 95%
  Population Pyknosed Nuclei (%): 10%
  Population Tubulin-Different-Phenotype (%): 17% and 16%
  Total Cell Count: 514 and 484
[4]
  Population Apoptotic (%): 27% and 47%
  Population Fragmented Nuclei (%): 9%
  Population Healthy Nuclei (%): 79% and 82%
  Population Hoechst High Intensity Objects (%): 6% and 9%
  Population Membrane Permeable-Phenotype (%): 1% and 0%
  Population Mitochondria Different-Phenotype (%): 38% and 43%
  Population Mitotic Cells (%): 72% and 52%
  Population Normal (%): 93% and 90%
  Population Pyknosed Nuclei (%): 11% and 7%
  Population Tubulin-Different-Phenotype (%): 28% and 24%
  Total Cell Count: 572 and 474
[5]
  Population Apoptotic (%): 30% and 36%
  Population Fragmented Nuclei (%): 9% and 10%
  Population Healthy Nuclei (%): 82% and 83%
  Population Hoechst High Intensity Objects (%): 2% and 4%
  Population Membrane Permeable-Phenotype (%): 1%
  Population Mitochondria Different-Phenotype (%): 18% and 20%
  Population Mitotic Cells (%): 69% and 63%
  Population Normal (%): 97% and 95%
  Population Pyknosed Nuclei (%): 7% and 5%
  Population Tubulin-Different-Phenotype (%): 12% and 11%
  Total Cell Count: 735 and 630
[6]
  Population Apoptotic (%): 27% and 36%
  Population Fragmented Nuclei (%): 14% and 10%
  Population Healthy Nuclei (%): 78% and 81%
  Population Hoechst High Intensity Objects (%): 4% and 5%
  Population Membrane Permeable-Phenotype (%): 1% and 0%
  Population Mitochondria Different-Phenotype (%): 23% and 32%
  Population Mitotic Cells (%): 72% and 63%
  Population Normal (%): 95% and 94%
  Population Pyknosed Nuclei (%): 6% and 7%
  Population Tubulin-Different-Phenotype (%): 15% and 17%
  Total Cell Count: 767 and 618
